According to ChEMBL document CHEMBL4513216, “Probing the Open Global Health Chemical Diversity Library for Multistage-Active Starting Points for Next-Generation Antimalarials” (ACS Infect Dis, 2020):

Test: Toxicity liver stage against HepG2, at 10uM
Type: cell-based
Set-up: test concentration 10 uM, cell line HepG2-A16-CD81EGFP
Conditions: human, HepG2-A16-CD81EGFP cells; read-out: INHIBITION
Outline: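 Uninfected HepG2-A16-CD81EGFP cells, 3 × 10^3 per well, 1536-well, plated on prespotted compound at 10 μM final, parasite-free screening media added to match infected plates; puromycin 10 μM positive, DMSO 0.5% negative; run in parallel with 48 h PbLuc assay at 37 °C, 5% CO2; viability by CellTiter-Glo luminescence, normalized to controls.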

O=C(NCc1cc(F)cc(Br)c1)C1(O)CCSCC1
cytotoxicity at 10 µM: 3.6%

COc1cccc(-c2nc(C)c(C(=O)N[C@@H](CC(C)C)C(=O)O)s2)c1
cytotoxicity at 10 µM: 4.21%

Cc1ccoc1C(=O)NC1CCN(Cc2cccc3ccccc23)CC1
cytotoxicity at 10 µM: 0.561%

CCS(=O)(=O)c1ncc(CN(C)Cc2ccccc2Cl)n1CCOC
cytotoxicity at 10 µM: 3.58%

Cc1cc(C)n(CC2CCCN2C(=O)CCc2nccs2)n1 (stereo not given)
cytotoxicity at 10 µM: -7.07%

CCC(C)N(CCOC)Cc1nc2c(cnn2C)c(=O)[nH]1 (stereo not given)
cytotoxicity at 10 µM: -12.4%

COc1ccc(C(=O)NC2CC2)c(OC2CCN(C3CCC3)CC2)c1
cytotoxicity at 10 µM: 0.542%

CN(c1ccc(-c2nc(C3CC3)no2)cn1)C1CCOCC1
cytotoxicity at 10 µM: -10.8%

O=C(NCCc1[nH]nc2c1CCCC2)C1CCCN(Cc2ccco2)C1 (stereo not given)
cytotoxicity at 10 µM: 2.72%

Cc1nn2cc(CCNC(=O)c3cc(C(C)C)no3)nc2s1
cytotoxicity at 10 µM: -4.8%

CN(CC(=O)Nc1cccnc1)CC1CCCN1c1cccnn1 (stereo not given)
cytotoxicity at 10 µM: 2.66%

O=C1CSC(c2ccccc2)c2c(n(C3CCOCC3)[nH]c2=O)N1 (stereo not given)
cytotoxicity at 10 µM: -4.69%

CC[C@@H](CO)NC(=O)c1coc(COc2ccc3sc(C)nc3c2)n1
cytotoxicity at 10 µM: 4.67%

CCOCC1CN(C(=O)Cc2ccccn2)Cc2c1cnn2C (stereo not given)
cytotoxicity at 10 µM: -72%

CCC(CO)NC(=O)c1cc(COc2ccc(OC)cc2Cl)[nH]n1 (stereo not given)
cytotoxicity at 10 µM: 2.2%

CC(C)C(=O)N1CCN(C(=O)c2cscn2)[C@H]2CS(=O)(=O)C[C@H]21
cytotoxicity at 10 µM: -7.15%

OC1(CN2CCCC2)CCCN(Cc2c[nH]c(CC3CCCC3)n2)C1 (stereo not given)
cytotoxicity at 10 µM: -9.09%

CCC(C)C(=O)NCc1ccc(-n2cncn2)nc1 (stereo not given)
cytotoxicity at 10 µM: 8.85%

CC(CNC(=O)c1c[nH]nn1)Oc1ccccc1Br (stereo not given)
cytotoxicity at 10 µM: -0.509%

Cc1ncsc1C(=O)N(Cc1ccccc1)C1CC1
cytotoxicity at 10 µM: -6.48%

Cc1noc(C)c1-c1ccnc(C2CCN(S(=O)(=O)N(C)C)CC2)c1
cytotoxicity at 10 µM: -25%

CC(C)CN1C[C@@H]2CN(C(=O)[C@H]3CCCO3)C[C@@H]2C1=O
cytotoxicity at 10 µM: 6.03%

CS(=O)(=O)N[C@H]1COC[C@@H]2CN(Cc3ccco3)C[C@@H]21
cytotoxicity at 10 µM: 9.12%

CC(C)C(=O)N1CCC2(CC1)NC(=O)[C@H]1CN(Cc3cccnc3)C[C@H]12
cytotoxicity at 10 µM: -0.331%

Cn1cc(CNCCNC(=O)Cc2ccccc2)c(-c2cccnc2)n1
cytotoxicity at 10 µM: 13.1%

Cc1cccc(CN2CCC3(CCCN(Cc4cnn(C)c4)C3)C2=O)n1 (stereo not given)
cytotoxicity at 10 µM: 6.02%

CC(C)N1CCC2(C=C(C(=O)N(C)C)c3ccccc32)CC1
cytotoxicity at 10 µM: 1.24%

Cc1ccc(N2CCCC(N3CCC(N(C)C)CC3)C2=O)cc1 (stereo not given)
cytotoxicity at 10 µM: -5.16%

O=C(NC1CCS(=O)(=O)C1)c1ccc(SCc2cscn2)cc1 (stereo not given)
cytotoxicity at 10 µM: -1.23%

CCN1CCC2(CC1)CC(NC(=O)c1c[nH]cn1)c1ccccc1O2 (stereo not given)
cytotoxicity at 10 µM: -103%

COCCC(=O)N1CCOCC(Cc2ccc3c(ccn3C)c2)C1 (stereo not given)
cytotoxicity at 10 µM: 6.66%

O=C(CCNS(=O)(=O)c1ccc(F)c(F)c1)NCc1ccoc1
cytotoxicity at 10 µM: 11.2%

Cn1c(=NC(=O)CSCC(=O)Nc2nccs2)sc2ccccc21
cytotoxicity at 10 µM: -1.81%

COc1cc(F)c(NCc2nc3ccccc3n2C)cc1OC
cytotoxicity at 10 µM: 26.5%

CCc1nc(CN2CCCC(N(C)CCc3cccs3)C2)no1 (stereo not given)
cytotoxicity at 10 µM: 15.5%

CN(C)c1cccc(C2CCCN2CCCN2CCOC2=O)c1 (stereo not given)
cytotoxicity at 10 µM: -10.2%

CCc1nn(C)c(Cl)c1CN1CCN(c2nc(C(N)=O)cs2)CC1
cytotoxicity at 10 µM: 8.81%

CCN1C(=O)CCC12CCCN(Cc1ccc(F)cc1)CC2 (stereo not given)
cytotoxicity at 10 µM: -0.861%

Cc1csc(C(C)(C)NCc2ncc(-c3ccc(F)cc3)o2)n1
cytotoxicity at 10 µM: 8.27%

COc1cc(OC)cc(C2(O)CCN(Cc3ncc(C)o3)CC2)c1
cytotoxicity at 10 µM: 17%

Cc1cc(NCC2(O)CCOCC2)c2ccccc2n1
cytotoxicity at 10 µM: -13.3%

CCn1cc(Br)c(C(=O)NCc2cccnc2)n1
cytotoxicity at 10 µM: -10.1%

O=C1CCC(c2ccc(Cl)cc2)=NN1CN1CCCCCC1
cytotoxicity at 10 µM: 35.7%

COc1c(C2CCCN2C(=O)c2ccc(C(N)=O)s2)c(C)nn1C (stereo not given)
cytotoxicity at 10 µM: 0.00973%

CNc1nc(C)c(C(=O)N2CCCCC2CCc2ccc(O)cc2)s1 (stereo not given)
cytotoxicity at 10 µM: 0.126%

CN1CC2(CCCN(Cc3cccc(Oc4ccccc4)c3)C2)OC1=O (stereo not given)
cytotoxicity at 10 µM: 5.09%

NC(=O)CN1CCCC(c2cncc(Nc3ncccn3)n2)C1 (stereo not given)
cytotoxicity at 10 µM: -2.61%

COc1cc(C)nc(N2CCN(C(=O)CSC)CC2)n1
cytotoxicity at 10 µM: -6.42%

CCC(C)(C)C(=O)N1C[C@@H]2C[C@@H](c3nnc(C)[nH]3)O[C@@H]2C1
cytotoxicity at 10 µM: 4.79%

Cc1nn(C(C)C)c(C)c1S(=O)(=O)Nc1ccc(C(=O)O)cc1
cytotoxicity at 10 µM: 15.2%

c1ncn(CC2CCCN2Cc2cn3ccsc3n2)n1 (stereo not given)
cytotoxicity at 10 µM: -10.1%

Cn1cc(-c2ncc3c(c2C(=O)O)CCN(Cc2ccccn2)C3)cn1
cytotoxicity at 10 µM: -107%

CC(C)OCc1ncn2c1CN(Cc1ccoc1)CCC2
cytotoxicity at 10 µM: -75.7%

CC(=O)N1CCN(Cc2ccc(OCc3nccn3C)cc2)CC1
cytotoxicity at 10 µM: -2.68%

Cc1ccc(=O)n(CC2(O)CCN(Cc3ccsc3)CC2)n1
cytotoxicity at 10 µM: 0.642%
